Bioassay records deposited in PubChem by The Scripps Research Institute Molecular Screening Center.
Most compounds without a hit are left out; they make up all but 2% or so of the library.
HTRA1 inhibitor – HTRA1 serine protease inhibitors, primary screen, biochemical, fluorescence polarization, HTS. Q92743. recombinant HTRA1, FP-rhodamine activity-based probe. inhibition, % at 5.96 µM. 340,000 compounds, 0.5% hits. AID 504803, 2011; in the data active = inhibition above about 36%;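 note: 0% = enzyme with DMSO and 100% = wells lacking enzyme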
TDP2 inh – human TDP2 enzyme inhibitors, primary screen, biochemical, epi absorbance, recombinant enzyme | Tyrosyl-DNA phosphodiesterase 2 (Homo sapiens), O95551 | T5PNP hydrolysis, p-nitrophenol absorbance 415 nm | inhibition, % at 12.8 µM | 370,000 compounds, 0.34% hits | AID 720702, 2013;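 active = inhibition above the mean of all tested compounds plus 3 SD, set per campaign, cut at about 25% in these data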;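 note: 0% = DMSO with enzyme and 100% = buffer with substrate but no TDP2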
Target sequence (O95551 whole entry, looked up): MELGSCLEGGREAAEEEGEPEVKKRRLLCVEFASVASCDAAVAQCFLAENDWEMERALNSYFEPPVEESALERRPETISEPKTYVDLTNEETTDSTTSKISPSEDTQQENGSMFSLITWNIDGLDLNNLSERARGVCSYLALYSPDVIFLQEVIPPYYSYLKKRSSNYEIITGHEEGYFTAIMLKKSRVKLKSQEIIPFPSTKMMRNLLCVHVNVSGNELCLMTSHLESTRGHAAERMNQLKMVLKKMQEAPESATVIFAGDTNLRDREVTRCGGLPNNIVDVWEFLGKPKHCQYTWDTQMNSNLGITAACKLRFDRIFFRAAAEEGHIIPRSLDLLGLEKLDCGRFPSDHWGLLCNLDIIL
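System – recombinant human TDP2 · Quantity – TDP2 enzyme at 120 nM final · Doses – single concentration, 12.8 µM nominal, with 1% DMSO · Incubation – 2 h at 37 °C · Measured by – epi absorbance of p-nitrophenol freed from T5PNP by hydrolysis · Read-out – % inhibition relative to enzyme-containing and enzyme-free wells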
ABHD4 inh – ABHD4 inhibitors, primary screen, biochemical, fluorescence polarization, mouse; AID 720543, 2013; 370,000 compounds, 0.54% hits; inhibition, % at 8.92 µM; purified mABHD4, FP-Rh probe fluorescence polarization; (Lyso)-N-acylphosphatidylethanolamine lipase (Mus musculus), Q8VD66;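 active = inhibition exceeding the mean over every tested compound plus 3 SD, cut at about 30% in these data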;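 note: 0% = plate median of compound wells and 100% = S159A mutant with DMSO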
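Material: mouse ABHD4 enzyme, wild type; Benchmarks: S159A mutant high control, sample median low control; Buffer or medium: HEPES pH 7.0, NaCl, Pluronic buffer; Signal: fluorescence polarization; Read-out: percent inhibition of probe binding, normalized to plate controls; Timing: pre-incubation 45 min, probe exposure 60 min, at 25 °C; Dosing: 8.92 µM, single dose.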
PAD4 FP inh – human PAD4 inhibitors, primary screen, biochemical, fluorescence polarization, 1536-well format | Protein-arginine deiminase type-4 (Homo sapiens), Q9UM07 | recombinant PAD4, RCA probe fluorescence polarization | inhibition, % at 6.36 µM | 330,000 compounds, 0.41% hits | AID 485272, 2010;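 active = percent inhibition above a cutoff equal to the mean of all tested compounds plus 3 SD, cut at about 15% in these data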;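 note: 0% = PAD4 with RCA probe and DMSO and 100% = probe without PAD4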
TCR CD3 inh – inhibitors of human TCR-CD3 interaction, primary screen, biochemical, fluorescence, TAMRA-labeled TCR probe; 360,000 compounds, 0.37% hits; inhibition, % at 9.4 µM; in the data active = inhibition above about 19%;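 note: recombinant mutant TCR 2C K166C tagged with TAMRA read by polarization; 0% = receptor in buffer alone and 100% = receptor with positive control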
SIAE inh – human SIAE inhibitors, primary screen, biochemical, fluorescence polarization, FP-Rh probe, 1536-well HTS; Sialate O-acetylesterase (Homo sapiens), Q9HAT2; SIAE FP-Rh probe binding; inhibition, % at 9.66 µM; 370,000 compounds, 0.69% hits;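 active = inhibition above a cutoff: mean of compounds within the control limits plus 3 SD of those, cut at about 17% in these data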;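 note: 0% = plate median of compound wells and 100% = probe without SIAE protein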
TDP2 confirm – human TDP2 enzyme inhibitors, retest, confirmation, biochemical, epi absorbance, recombinant enzyme; AID 743263, 2014; shares compounds with TDP2 inh; inhibition, % at 12.8 µM; absorbance read-out; 1,100 compounds, 22% hits; in the data active = inhibition above about 25%;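 note: 0% = vehicle with enzyme and 100% = no enzyme buffer only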
Active calls of the source: *.

`S=C(Nc1ccc2nsnc2c1)N1CCCC1` gave HTRA1 inhibitor 4, TDP2 inh 67*, ABHD4 inh 0, PAD4 FP inh -16, TCR CD3 inh 2, SIAE inh 6 and TDP2 confirm 45*.
For N#C/C(=C\N1CCOCC1)C(N)=O the results were TDP2 inh 5, ABHD4 inh 7, PAD4 FP inh 1, TCR CD3 inh -1 and SIAE inh -3.
Screening COc1ccc(C(=O)Nc2ccc(OCc3ccccc3)cc2)cc1[N+](=O)[O-] returned HTRA1 inhibitor 1, TDP2 inh 9, ABHD4 inh 3, PAD4 FP inh -2, TCR CD3 inh -6 and SIAE inh 4.
`CC(=O)NC1C(=O)N(CCN2CCOCC2)c2ccc(Br)cc21` (centres undefined) gave HTRA1 inhibitor 2, TDP2 inh 44*, ABHD4 inh 9, PAD4 FP inh 4, TCR CD3 inh 3, SIAE inh 2 and TDP2 confirm 36*.
CCOC(=O)c1ccccc1NC(=S)N1CCC(N2CCCCC2)CC1 was read as HTRA1 inhibitor 2, TDP2 inh 34*, ABHD4 inh -4, PAD4 FP inh 2, TCR CD3 inh 0, SIAE inh 1 and TDP2 confirm 3.
Screening COc1cc2c(=O)n(CCC(=O)NCC3CCCO3)c(=O)n(CC(=O)Nc3ccc(F)cc3)c2cc1OC (centres undefined) returned HTRA1 inhibitor 5, TDP2 inh 24*, ABHD4 inh -4, PAD4 FP inh -2, TCR CD3 inh -1, SIAE inh -3 and TDP2 confirm -7.
Screening CC(=O)N/N=C/c1c(C)[nH]n(-c2ccccc2)c1=O returned HTRA1 inhibitor 4, TDP2 inh 28*, ABHD4 inh 1, PAD4 FP inh -13, TCR CD3 inh -7, SIAE inh -3 and TDP2 confirm -3.
Screening Cc1nc(C)c(-c2ccnc(/N=C/NO)n2)s1 returned HTRA1 inhibitor 1, TDP2 inh 7, ABHD4 inh -2, PAD4 FP inh -5, TCR CD3 inh 0 and SIAE inh -2.
COc1cc2cc(CCO)oc(=O)c2cc1OC was read as HTRA1 inhibitor -4, TDP2 inh 0, ABHD4 inh 2, PAD4 FP inh 3, TCR CD3 inh 4 and SIAE inh 2.
For COc1ccccc1N(/N=C1\Sc2ccccc2C1=O)C(C)=O the results were HTRA1 inhibitor 4, TDP2 inh 28*, ABHD4 inh -10, PAD4 FP inh -15, TCR CD3 inh -9, SIAE inh -12 and TDP2 confirm 45*.
For COc1cc(CCNC2=CC(=O)c3ncccc3C2=O)ccc1O the results were HTRA1 inhibitor 11, TDP2 inh 29*, ABHD4 inh 15, TCR CD3 inh 6, SIAE inh 9 and TDP2 confirm 35*.
For O=C(c1ccco1)[C@@H]1[C@@H]2C(=O)N(c3ccc(F)cc3)C(=O)[C@@H]2C2c3ccccc3C=CN21 (some centres undefined) the results were TDP2 inh 29*, ABHD4 inh 5, PAD4 FP inh -13, TCR CD3 inh -1, SIAE inh 1 and TDP2 confirm 17.
`Cn1c(Cc2cccs2)nnc1SCC(=O)Nc1ccc2cn[nH]c2c1` gave TDP2 inh -6, ABHD4 inh -4 and SIAE inh 1.
`Cc1cc(=O)oc2c(CN3CCCC3)c(O)ccc12` gave HTRA1 inhibitor 3, TDP2 inh -6, ABHD4 inh -10, PAD4 FP inh -2, TCR CD3 inh -9 and SIAE inh 11.
